Screens (PubChem)
RAD54 branch: blocks human RAD54 Holliday junction branch migration; Q92698; FAM/BHQ fluorescence; inhibition, % at 10.4 µM; 360,000 compounds, 0.14% hits;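 active = mean normalized replicate activity at least 40 and at least half of replicates scoring 40 or more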;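 note: 0% = median of neutral control wells and 100% = median of positive control wells; inhibitors cause a drop in the FAM fluorescence signal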
E-sel inducer: induces E-selectin expression in human endothelial cells | P16581 | HUVEC E-selectin immunofluorescence imaging; normalized: neutral wells 0, TNF-alpha wells 100 | activation, % at 7.58 µM | 260,000 compounds, 0.37% hits | AID 686992;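 active = mean E-selectin-positive cell signal at least 10% of the positive control, reached in at least 60% of replicates, without over 20% cell loss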
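Read-out basis: % PE-positive cells; Test system: HUVEC primary endothelial cells; Technique: immunofluorescence imaging; Dosing: single-point compound dose.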
RAD52 inh: RAD52 (human) annealing inhibition; P43351; recombinant RAD52 DNA annealing, FRET fluorescence; inhibition, % at 18.7 µM; 360,000 compounds, 0.46% hits;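 active = every replicate showing at least 50% inhibition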
Target sequence (P43351 whole entry, looked up): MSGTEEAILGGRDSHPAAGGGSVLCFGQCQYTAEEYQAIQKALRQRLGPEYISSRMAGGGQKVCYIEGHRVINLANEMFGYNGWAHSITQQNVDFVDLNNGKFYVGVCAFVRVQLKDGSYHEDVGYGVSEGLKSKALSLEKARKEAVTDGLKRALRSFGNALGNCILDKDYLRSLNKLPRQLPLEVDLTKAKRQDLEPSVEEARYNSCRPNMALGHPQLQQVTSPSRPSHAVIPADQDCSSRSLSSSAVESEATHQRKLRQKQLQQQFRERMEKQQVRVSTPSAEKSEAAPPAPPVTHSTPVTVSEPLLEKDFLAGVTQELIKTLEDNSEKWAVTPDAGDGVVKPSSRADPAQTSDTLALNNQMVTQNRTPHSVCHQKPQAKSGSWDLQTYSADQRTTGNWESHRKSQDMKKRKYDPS
PglD DTNB: inhibitors of Campylobacter jejuni PglD acetyltransferase. AID 602405. 360,000 compounds, 0.098% hits. inhibition, % at 12.5 µM. purified PglD enzyme, DTNB colorimetric CoA detection; in the data active = inhibition above about 16%, passing the limit was not always enough
Xi reactivation: activators of X-chromosome reactivation in mouse fibroblasts. AID 743238. 360,000 compounds, 0.055% hits. XiGFP mouse fibroblasts, % GFP-positive cells imaging, 3 d; cells co-treated with 5-aza-dC sensitizer; scaled so ellipticine positive control = 100%. activation, % at 7.58 µM;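 active = mean normalized replicate activation at least 10% and every replicate at or above 10%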;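 note: 0% = median of on-plate neutral control wells and 100% = ellipticine 6 µM median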
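System: XiGFP fibroblasts, SV40-immortalized. Medium: DMEM plus 5-aza-dC sensitizer. Doses: single point. Timing: 3 d treatment, 15 min room-temperature fixation. Control set: ellipticine 6 µM.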
Ecoli rRNA inh: selective bacterial rRNA inhibition in E. coli | GFP signal change (wild-type ribosome), % (no concentration beside the values) | AID 720706 | E. coli WT GFP vs humanized-ribosome RFP mutants, fluorescence, 24 h; stronger effect = lower value; DMSO median 0, no signal -100 | 350,000 compounds, 1.6% hits;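 active = significant combined selectivity score with lowered wild-type GFP, culture density cut under 30%, mutant RFP and density less affected; inactive = any of these conditions unmet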
PglD confirm: blocks Campylobacter jejuni PglD acetyltransferase activity; shares compounds with PglD DTNB; Purified C. jejuni PglD, DTNB absorbance 412 nm; inhibition, % at 20 µM; 320 tested, under 10 active;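 active = mean inhibition across replicates of at least 20% with every single replicate also at 20% or more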;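 note: initial rate of CoA release by acetyl transfer from AcCoA to the UDP-4-amino sugar; 0% = median of neutral control wells and 100% = median of positive control wells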
* = called active by the depositor. Most compounds without a hit are left out; they make up all but 2% or so of the library.

C[C@H](CO)N1C[C@H](C)[C@@H](CN(C)S(=O)(=O)c2ccc(Cl)cc2)Oc2c(NS(=O)(=O)c3ccccc3)cccc2C1=O was read as RAD54 branch 6.4, E-sel inducer 0.3, RAD52 inh 11.5, PglD DTNB 3.0, Xi reactivation -1.2 and Ecoli rRNA inh -1.0.
`COc1cccc(NC(=O)N2CC(=O)N3[C@H](CO)[C@H](c4ccc(Br)cc4)[C@H]3C2)c1` gave E-sel inducer 0.0, RAD52 inh -6.7, Xi reactivation 0.0 and Ecoli rRNA inh -3.8.
`Cc1ccc(OCc2ccc(C(=O)NN)o2)c([N+](=O)[O-])c1` gave E-sel inducer 14.2, RAD52 inh -2.5, Xi reactivation 0.2 and Ecoli rRNA inh 1.4.
For O=C(O)CC1(CC(=O)Nc2ccc3c(c2)C(=O)OC3)CCCCC1 the results were RAD54 branch 12.2, E-sel inducer 3.1, RAD52 inh -9.5, PglD DTNB 21.1*, Xi reactivation 0.0, Ecoli rRNA inh 11.1 and PglD confirm -2.8.
`C/C(=N/NC(=O)c1cccs1)c1ccc(NC(=O)COc2ccc(Cl)cc2Cl)cc1` gave RAD54 branch -1.0, PglD DTNB 21.4* and PglD confirm 0.5.
COc1ccc(S(=O)(=O)Nc2ccc3c(c2)C(=O)N([C@H](C)CO)C[C@H](C)[C@@H](CN(C)Cc2ccc(Cl)c(Cl)c2)O3)cc1 was read as RAD54 branch -1.2, E-sel inducer -0.7, RAD52 inh -12.3, PglD DTNB 0.3, Xi reactivation -0.1 and Ecoli rRNA inh -1.3.
For O=c1oc2ccccc2cc1-c1ccccc1 the results were RAD54 branch -0.4, E-sel inducer 0.1, RAD52 inh 10.0, PglD DTNB 23.6*, Xi reactivation 0.3, Ecoli rRNA inh 2.6 and PglD confirm -8.8.
CCCCNC(=S)NNc1c(Cl)cc(Cl)cc1Cl was read as RAD54 branch -2.3, E-sel inducer 1.7, RAD52 inh 0.9, PglD DTNB 22.7*, Xi reactivation 0.0, Ecoli rRNA inh 2.4 and PglD confirm 10.0.
For Cn1c(C(=O)NC2CCCCC2)cc2c(=O)n(C)c3ccccc3c21 the results were RAD54 branch 7.9, E-sel inducer 0.1, RAD52 inh -1.5, PglD DTNB 6.3 and Xi reactivation -0.1.
COc1ccccc1-n1c(=O)c(C#N)c(-c2ccc([N+](=O)[O-])cc2)c2cc(C(=O)c3cc(F)ccc3O)cnc21 was read as RAD52 inh -12.5, Xi reactivation 0.1 and Ecoli rRNA inh -4.0.
COc1ccc(S(=O)(=O)N(C)C[C@@H]2Oc3c(NC(=O)Nc4ccc5c(c4)OCO5)cccc3C(=O)N([C@@H](C)CO)C[C@H]2C)cc1 was read as RAD54 branch 2.2, E-sel inducer 10.0, RAD52 inh -0.1, PglD DTNB -0.3, Xi reactivation -0.1 and Ecoli rRNA inh -4.5.
For COc1ccccc1/C=C/C(=O)N1CCN(S(=O)(=O)c2cccs2)CC1 the results were RAD54 branch -0.2, E-sel inducer -0.2, RAD52 inh -8.5, PglD DTNB 31.9*, Xi reactivation 0.0, Ecoli rRNA inh -16.4 and PglD confirm -0.8.
Screening O=S(=O)(NC1CCN(Cc2ccccc2)CC1)c1ccc(F)c(F)c1 returned RAD54 branch -0.4, E-sel inducer -0.7, RAD52 inh -58.1, PglD DTNB 22.1*, Xi reactivation 0.0, Ecoli rRNA inh 6.5 and PglD confirm 2.6.
Screening COc1ccccc1CNC(=O)c1cc2ccccc2oc1=O returned RAD54 branch -10.7, E-sel inducer 0.3, RAD52 inh -5.6, PglD DTNB 32.0*, Xi reactivation 7.7, Ecoli rRNA inh 6.1 and PglD confirm 8.3.
Screening O=C(O)c1cccnc1SC1CC(=O)N(Cc2ccccc2)C1=O (stereo unspecified) returned RAD54 branch -41.4, PglD DTNB 39.0* and PglD confirm 1.6.
Screening Cc1ccc(OCCn2cc(/C=N/NC(=O)c3ccncc3)c3ccccc32)cc1 returned RAD54 branch 1.4, E-sel inducer -0.5, PglD DTNB 8.6 and Xi reactivation 0.0.
For CC1(C)C(=O)Nc2ccccc2N1C(=O)CSc1nnc2ccccn12 the results were RAD54 branch -10.2, E-sel inducer -0.1, RAD52 inh -4.2, PglD DTNB 35.4*, Xi reactivation 0.0, Ecoli rRNA inh 14.5 and PglD confirm -1.1.
Cc1noc(C)c1NC(=O)Nc1ccc2c(c1)CC(=O)N([C@H](C)CO)C[C@@H](C)[C@@H](CN(C)Cc1ccc(Oc3ccccc3)cc1)O2 was read as RAD54 branch -4.5, E-sel inducer -4.7, PglD DTNB -2.0, Xi reactivation 0.0 and Ecoli rRNA inh -1.7.
`Cc1cc(N2CCOCC2)nc2ccc(NC(=O)CCC(=O)N3CCCCC3)cc12` gave RAD54 branch -9.1, PglD DTNB 23.5* and PglD confirm -1.4.
Nc1n[nH]c(-c2ccccc2)c1-c1ccccc1 was read as RAD54 branch 4.3, RAD52 inh -12.3, PglD DTNB 32.5*, Ecoli rRNA inh -0.5 and PglD confirm -3.2.
C[C@@H]1CCCCO[C@H](CN(C)Cc2ccc3c(c2)OCO3)[C@@H](C)CN([C@H](C)CO)C(=O)c2cc(NC(=O)CCCN(C)C)ccc2O1 was read as RAD54 branch 2.9, E-sel inducer -0.3, RAD52 inh -17.3, PglD DTNB 44.9, Xi reactivation 0.1 and Ecoli rRNA inh 4.1.
`CCC(C)(C)c1ccc(OCCCC[n+]2ccccc2)c(C(C)(C)CC)c1` gave RAD52 inh 39.4, Xi reactivation 0.2 and Ecoli rRNA inh 1.1.
`COC(=O)c1cccc(NC(=S)NCCC2=CCCCC2)c1` gave RAD54 branch 7.1, RAD52 inh -8.2, PglD DTNB 66.2*, Ecoli rRNA inh -31.6 and PglD confirm 2.1.
For C[C@@H]1CN([C@@H](C)CO)C(=O)Cc2cc(NC(=O)Cc3ccccc3)ccc2O[C@H]1CN(C)CC1CC1 the results were RAD54 branch 1.6, E-sel inducer 0.6, RAD52 inh -11.2, PglD DTNB 1.8, Xi reactivation 6.6 and Ecoli rRNA inh -2.4.
Screening Cc1nn(-c2ccccc2)c(C)c1NC(=O)COc1ccc(C#N)cc1 returned RAD54 branch 8.5, E-sel inducer 0.0, RAD52 inh -18.8, PglD DTNB -0.3, Xi reactivation -0.2 and Ecoli rRNA inh 10.2.
For Cc1ccc2nc(C)cc(OCC(=O)O)c2c1 the results were RAD54 branch 7.9, E-sel inducer 7.2, PglD DTNB 20.8* and PglD confirm -4.0.
Screening CC1CN2C(c3ccc([N+](=O)[O-])cc3)=CSC2=N1 (stereo unspecified) returned RAD54 branch 6.4, RAD52 inh -8.9, PglD DTNB 74.9*, Xi reactivation -0.1, Ecoli rRNA inh 17.1 and PglD confirm 1.8.
For CC(=O)c1ccc(N2CCN(CCC#N)CC2)c(F)c1 the results were RAD54 branch 4.3, PglD DTNB 25.7* and PglD confirm 1.1.
Screening Cc1ccc2nc(-c3ccc(NC(=S)NC(=O)C(C)C)cc3)sc2c1 returned RAD54 branch -6.8, RAD52 inh -17.7 and PglD DTNB 3.5.
